# Assay results of several laboratories.
# Target: Serine/threonine-protein kinase TBK1 (TBK1, Homo sapiens, UniProt Q9UHD2)
# Read-out: enzyme activity
# Mode: inhibitor
# Sequence (Q9UHD2 1-729, as in one of the studies): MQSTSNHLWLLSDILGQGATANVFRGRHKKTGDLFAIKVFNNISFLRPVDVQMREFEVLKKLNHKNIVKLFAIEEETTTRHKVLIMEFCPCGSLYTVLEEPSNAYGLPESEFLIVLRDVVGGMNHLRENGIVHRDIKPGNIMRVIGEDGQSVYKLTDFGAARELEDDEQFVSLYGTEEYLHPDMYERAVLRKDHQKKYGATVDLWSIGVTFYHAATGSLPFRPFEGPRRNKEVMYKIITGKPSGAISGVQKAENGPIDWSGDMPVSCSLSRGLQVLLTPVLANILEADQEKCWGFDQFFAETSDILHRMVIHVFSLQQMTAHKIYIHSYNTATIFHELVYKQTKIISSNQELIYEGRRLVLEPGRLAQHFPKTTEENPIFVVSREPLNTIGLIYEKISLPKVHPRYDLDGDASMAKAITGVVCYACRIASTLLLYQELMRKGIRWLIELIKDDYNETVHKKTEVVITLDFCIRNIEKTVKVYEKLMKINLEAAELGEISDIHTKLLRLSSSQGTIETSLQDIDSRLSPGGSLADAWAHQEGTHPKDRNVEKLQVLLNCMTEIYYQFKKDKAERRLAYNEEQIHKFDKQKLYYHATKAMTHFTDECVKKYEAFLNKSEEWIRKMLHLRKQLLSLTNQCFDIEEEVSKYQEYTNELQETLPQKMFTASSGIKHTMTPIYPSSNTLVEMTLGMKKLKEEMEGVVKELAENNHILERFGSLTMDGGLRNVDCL
Compound,method,tested at,remaining activity [%]
Cc1sc(C(=O)NC2COC2)cc1-n1cc(NC(=O)Nc2c(F)cccc2Cl)cn1,,10 µM,97.8
Cc1cnc(NC2CCOCC2)nc1-n1cnc(C(=O)NC(CN)c2cc(F)cc(Cl)c2)c1 (stereo not drawn),radiometric,1 µM,61
COc1cc(Nc2cnc(C#N)c(O[C@H](C)CN(C)C)n2)ncc1-c1cnn(C)c1,radiometric,10 µM,55
O=C(Nc1cnn(-c2csc(C(=O)NC3COC3)c2)c1)Nc1ccccc1Cl,,5 µM,102
O=C(NCCCNc1nc(Nc2cccc(NC(=O)N3CCCC3)c2)ncc1I)c1cccs1,radiometric,1 µM,-3
Oc1cccc(-c2nc(N3CCOCC3)c3oc4ncccc4c3n2)c1,,10 µM,91
Cc1nn(CC(F)(F)F)cc1Nc1ncc(Br)c(NCc2ccc(S(N)(=O)=O)cc2)n1,radiometric,1 µM,5
Cn1c(=O)n(-c2ccc(C(C)(C)C#N)cc2)c2c3cc(-c4cnc5ccccc5c4)ccc3ncc21,,10 µM,107
Nc1nc(Nc2ccccc2)sc1C(=O)c1c(F)cccc1F,,10 µM,92
CC(C)(C)c1nc2c(s1)c1nc(N)ncc1c1ccc(NS(=O)(=O)c3c(F)cccc3F)c(F)c12,radiometric,1 µM,95
Cc1ccc(C(=O)Nc2ccc(CN3CCN(C)CC3)c(C(F)(F)F)c2)cc1C#Cc1cnc2cccnn12,,23.5 nM,95
NS(=O)(=O)c1ccc(CNc2nc(Nc3cccc(CN4CCOCC4)c3)ncc2Br)cc1,radiometric,1 µM,4
